Laboratory results as given in ChEMBL document CHEMBL4680235, “Structure-based discovery of novel 4-(2-fluorophenoxy)quinoline derivatives as c-Met inhibitors using isocyanide-involved multicomponent reactions” (Eur J Med Chem, 2020).

Experiments:
NCI-H460 [1] = experiment: Antiproliferative activity against human NCI-H460 cells assessed as reduction in cell viability measured after 72 hrs by MTT assay; conditions: NCI-H460, 72 h
HT-29 [2] = experiment: Antiproliferative activity against human HT-29 cells assessed as reduction in cell viability measured after 72 hrs by MTT assay; conditions: HT-29, 72 h
MDA-MB-231 [3] = experiment: Antiproliferative activity against human MDA-MB-231 cells assessed as reduction in cell viability measured after 72 hrs by MTT assay; conditions: MDA-MB-231, 72 h
MKN-45 = experiment: Antiproliferative activity against human MKN-45 cells assessed as reduction in cell viability measured after 72 hrs by MTT assay; conditions: MKN-45, 72 h
[4] = target: Hepatocyte growth factor receptor (Homo sapiens, UniProt P08581); experiment: Inhibition of c-MET (unknown origin) using poly (Glu, Tyr) 4:1 as substrate measured after 30 mins by HTRF assay
NCI-H460 [5] = experiment: Potency index, ratio of foretinib IC50 to test compound IC50 for antiproliferative activity against human NCI-H460 cells; type: functional
HT-29 [6] = experiment: Potency index, ratio of foretinib IC50 to test compound IC50 for antiproliferative activity against human HT-29 cells; type: functional
MDA-MB-231 [7] = experiment: Potency index, ratio of foretinib IC50 to test compound IC50 for antiproliferative activity against human MDA-MB-231 cells; type: functional
[8] = target: Mast/stem cell growth factor receptor Kit (Homo sapiens, UniProt P10721); experiment: Inhibition of c-Kit (unknown origin)
Outline: (§1)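 HTRF kinase assay with purified kinase protein on preloaded poly(Glu,Tyr) 4:1 substrate, 20 mg/mL. ATP at 10 mM (solution added) in buffer of 50 mM HEPES pH 7.0 with DTT, MgCl₂, MnCl₂ and 0.1% NaN₃. Compounds diluted in 1% DMSO. Reaction ran 30 min at 25 °C. Percent inhibition computed against no-enzyme (min) and full-activity (max) wells. IC50 taken from the inhibition curves.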

[9] = target: T1, Receptor-type tyrosine-protein kinase FLT3 (Homo sapiens, UniProt P36888); experiment: Inhibition of FLT3 (unknown origin)
T1 sequence (P36888 whole entry): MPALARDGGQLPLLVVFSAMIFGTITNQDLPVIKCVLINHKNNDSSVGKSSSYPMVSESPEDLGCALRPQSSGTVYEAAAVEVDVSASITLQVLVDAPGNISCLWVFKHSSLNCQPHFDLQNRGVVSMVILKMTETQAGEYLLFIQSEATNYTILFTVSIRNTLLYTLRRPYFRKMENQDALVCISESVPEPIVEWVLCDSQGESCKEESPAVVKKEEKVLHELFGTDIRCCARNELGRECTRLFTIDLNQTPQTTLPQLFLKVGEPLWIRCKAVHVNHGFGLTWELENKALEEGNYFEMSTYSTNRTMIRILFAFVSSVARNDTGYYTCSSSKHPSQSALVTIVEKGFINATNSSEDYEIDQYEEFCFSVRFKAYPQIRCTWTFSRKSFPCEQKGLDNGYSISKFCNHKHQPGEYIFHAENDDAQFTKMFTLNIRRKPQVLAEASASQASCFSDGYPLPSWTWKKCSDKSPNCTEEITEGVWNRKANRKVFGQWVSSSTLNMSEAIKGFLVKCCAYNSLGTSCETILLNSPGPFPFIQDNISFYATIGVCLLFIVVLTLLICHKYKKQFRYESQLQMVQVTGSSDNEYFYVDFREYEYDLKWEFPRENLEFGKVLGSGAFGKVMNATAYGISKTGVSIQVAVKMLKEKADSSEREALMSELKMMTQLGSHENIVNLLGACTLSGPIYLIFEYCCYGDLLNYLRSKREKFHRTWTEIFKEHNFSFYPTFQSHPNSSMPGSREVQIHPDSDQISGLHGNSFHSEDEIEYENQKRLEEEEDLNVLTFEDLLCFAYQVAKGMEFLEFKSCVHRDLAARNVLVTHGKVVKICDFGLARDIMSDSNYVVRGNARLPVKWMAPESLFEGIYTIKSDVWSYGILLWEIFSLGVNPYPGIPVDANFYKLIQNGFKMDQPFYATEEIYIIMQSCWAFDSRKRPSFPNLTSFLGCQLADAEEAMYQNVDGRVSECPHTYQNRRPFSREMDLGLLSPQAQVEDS

[10] = target: Macrophage-stimulating protein receptor (Homo sapiens, UniProt Q04912); experiment: Inhibition of Ron (unknown origin); outline: as §1
[11] = target: Vascular endothelial growth factor receptor 2 (Homo sapiens, UniProt P35968); experiment: Inhibition of VEGFR2 (unknown origin)
[12] = target: Vascular endothelial growth factor receptor 3 (Homo sapiens, UniProt P35916); experiment: Inhibition of Flt4 (unknown origin); outline: as §1
[13] = target: Epidermal growth factor receptor (Homo sapiens, UniProt P00533); experiment: Inhibition of EGFR (unknown origin); outline: as §1
NCI-H460 [14] = experiment: Antiproliferative activity against human NCI-H460 cells assessed as reduction in cell viability hrs by MTT assay; type: functional, cell-based; conditions: TDE = time-dependent effect

Sequence of Hepatocyte growth factor receptor (P08581 whole entry): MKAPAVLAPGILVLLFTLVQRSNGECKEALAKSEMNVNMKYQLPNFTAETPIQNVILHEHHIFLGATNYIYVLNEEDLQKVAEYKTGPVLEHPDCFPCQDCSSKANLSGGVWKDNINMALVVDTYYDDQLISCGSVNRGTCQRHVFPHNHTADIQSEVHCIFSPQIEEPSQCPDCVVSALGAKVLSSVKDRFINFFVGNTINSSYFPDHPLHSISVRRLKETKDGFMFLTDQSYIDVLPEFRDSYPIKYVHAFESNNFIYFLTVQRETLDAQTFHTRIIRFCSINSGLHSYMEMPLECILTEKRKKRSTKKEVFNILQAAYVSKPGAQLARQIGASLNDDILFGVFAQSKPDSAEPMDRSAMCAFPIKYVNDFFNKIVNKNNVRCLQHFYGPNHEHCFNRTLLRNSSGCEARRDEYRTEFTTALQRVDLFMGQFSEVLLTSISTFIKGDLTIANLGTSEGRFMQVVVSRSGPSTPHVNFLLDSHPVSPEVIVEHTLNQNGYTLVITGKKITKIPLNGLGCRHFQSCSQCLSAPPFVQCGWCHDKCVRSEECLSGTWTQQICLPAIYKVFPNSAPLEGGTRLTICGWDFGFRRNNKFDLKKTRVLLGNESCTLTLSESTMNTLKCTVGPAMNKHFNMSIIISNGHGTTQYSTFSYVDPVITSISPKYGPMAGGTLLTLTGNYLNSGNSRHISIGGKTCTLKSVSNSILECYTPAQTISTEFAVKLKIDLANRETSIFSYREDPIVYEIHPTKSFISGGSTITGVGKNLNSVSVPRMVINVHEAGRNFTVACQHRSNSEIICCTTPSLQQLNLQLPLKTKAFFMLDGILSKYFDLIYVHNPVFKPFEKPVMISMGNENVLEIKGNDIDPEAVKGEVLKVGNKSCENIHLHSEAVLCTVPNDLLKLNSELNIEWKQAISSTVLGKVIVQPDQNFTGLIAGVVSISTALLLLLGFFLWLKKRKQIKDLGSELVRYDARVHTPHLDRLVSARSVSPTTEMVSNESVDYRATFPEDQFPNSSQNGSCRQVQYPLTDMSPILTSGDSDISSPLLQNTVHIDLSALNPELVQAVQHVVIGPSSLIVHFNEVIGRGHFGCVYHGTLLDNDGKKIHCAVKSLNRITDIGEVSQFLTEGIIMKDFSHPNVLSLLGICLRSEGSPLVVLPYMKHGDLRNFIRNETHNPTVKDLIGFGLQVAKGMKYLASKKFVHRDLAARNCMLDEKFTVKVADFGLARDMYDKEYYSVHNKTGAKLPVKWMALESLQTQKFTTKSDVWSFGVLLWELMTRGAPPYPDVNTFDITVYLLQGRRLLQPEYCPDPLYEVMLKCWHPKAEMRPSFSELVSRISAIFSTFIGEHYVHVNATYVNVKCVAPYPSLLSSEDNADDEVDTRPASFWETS
Sequence of Mast/stem cell growth factor receptor Kit (P10721 whole entry): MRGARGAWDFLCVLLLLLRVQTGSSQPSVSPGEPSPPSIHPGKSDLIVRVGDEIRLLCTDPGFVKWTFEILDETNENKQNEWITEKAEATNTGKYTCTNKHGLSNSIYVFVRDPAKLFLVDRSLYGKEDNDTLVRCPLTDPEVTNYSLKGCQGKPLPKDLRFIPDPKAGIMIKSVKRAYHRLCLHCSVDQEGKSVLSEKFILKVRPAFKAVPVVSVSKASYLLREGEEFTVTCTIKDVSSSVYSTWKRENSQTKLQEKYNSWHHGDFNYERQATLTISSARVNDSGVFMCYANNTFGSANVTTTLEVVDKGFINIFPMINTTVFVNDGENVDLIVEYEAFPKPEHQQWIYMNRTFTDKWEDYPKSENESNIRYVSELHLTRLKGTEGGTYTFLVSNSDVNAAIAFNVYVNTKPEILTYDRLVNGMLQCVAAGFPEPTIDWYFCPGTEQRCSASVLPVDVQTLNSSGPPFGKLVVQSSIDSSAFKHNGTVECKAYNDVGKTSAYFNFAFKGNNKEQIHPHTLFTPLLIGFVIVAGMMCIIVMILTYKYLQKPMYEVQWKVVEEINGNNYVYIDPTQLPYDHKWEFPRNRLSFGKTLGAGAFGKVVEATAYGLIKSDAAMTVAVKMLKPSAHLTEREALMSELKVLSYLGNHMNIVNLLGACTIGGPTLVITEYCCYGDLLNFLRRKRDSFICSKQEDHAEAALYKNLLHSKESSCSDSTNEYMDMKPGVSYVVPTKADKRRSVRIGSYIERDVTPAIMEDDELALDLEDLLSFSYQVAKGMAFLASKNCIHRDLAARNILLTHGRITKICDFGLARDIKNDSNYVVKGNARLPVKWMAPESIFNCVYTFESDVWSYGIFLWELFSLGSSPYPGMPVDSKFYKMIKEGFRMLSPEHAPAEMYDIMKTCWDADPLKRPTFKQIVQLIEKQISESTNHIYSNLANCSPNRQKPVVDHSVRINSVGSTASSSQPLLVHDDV
Sequence of Macrophage-stimulating protein receptor (Q04912 25-304 limits assumed): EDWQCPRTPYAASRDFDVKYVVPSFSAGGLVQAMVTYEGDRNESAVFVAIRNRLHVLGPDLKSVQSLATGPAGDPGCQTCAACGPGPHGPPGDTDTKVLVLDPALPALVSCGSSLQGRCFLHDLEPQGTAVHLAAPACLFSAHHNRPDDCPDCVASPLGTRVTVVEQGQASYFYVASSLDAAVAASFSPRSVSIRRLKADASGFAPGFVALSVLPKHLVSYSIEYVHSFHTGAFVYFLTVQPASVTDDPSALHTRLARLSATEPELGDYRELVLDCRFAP
Sequence of Macrophage-stimulating protein receptor (Q04912 310-1400 limits assumed): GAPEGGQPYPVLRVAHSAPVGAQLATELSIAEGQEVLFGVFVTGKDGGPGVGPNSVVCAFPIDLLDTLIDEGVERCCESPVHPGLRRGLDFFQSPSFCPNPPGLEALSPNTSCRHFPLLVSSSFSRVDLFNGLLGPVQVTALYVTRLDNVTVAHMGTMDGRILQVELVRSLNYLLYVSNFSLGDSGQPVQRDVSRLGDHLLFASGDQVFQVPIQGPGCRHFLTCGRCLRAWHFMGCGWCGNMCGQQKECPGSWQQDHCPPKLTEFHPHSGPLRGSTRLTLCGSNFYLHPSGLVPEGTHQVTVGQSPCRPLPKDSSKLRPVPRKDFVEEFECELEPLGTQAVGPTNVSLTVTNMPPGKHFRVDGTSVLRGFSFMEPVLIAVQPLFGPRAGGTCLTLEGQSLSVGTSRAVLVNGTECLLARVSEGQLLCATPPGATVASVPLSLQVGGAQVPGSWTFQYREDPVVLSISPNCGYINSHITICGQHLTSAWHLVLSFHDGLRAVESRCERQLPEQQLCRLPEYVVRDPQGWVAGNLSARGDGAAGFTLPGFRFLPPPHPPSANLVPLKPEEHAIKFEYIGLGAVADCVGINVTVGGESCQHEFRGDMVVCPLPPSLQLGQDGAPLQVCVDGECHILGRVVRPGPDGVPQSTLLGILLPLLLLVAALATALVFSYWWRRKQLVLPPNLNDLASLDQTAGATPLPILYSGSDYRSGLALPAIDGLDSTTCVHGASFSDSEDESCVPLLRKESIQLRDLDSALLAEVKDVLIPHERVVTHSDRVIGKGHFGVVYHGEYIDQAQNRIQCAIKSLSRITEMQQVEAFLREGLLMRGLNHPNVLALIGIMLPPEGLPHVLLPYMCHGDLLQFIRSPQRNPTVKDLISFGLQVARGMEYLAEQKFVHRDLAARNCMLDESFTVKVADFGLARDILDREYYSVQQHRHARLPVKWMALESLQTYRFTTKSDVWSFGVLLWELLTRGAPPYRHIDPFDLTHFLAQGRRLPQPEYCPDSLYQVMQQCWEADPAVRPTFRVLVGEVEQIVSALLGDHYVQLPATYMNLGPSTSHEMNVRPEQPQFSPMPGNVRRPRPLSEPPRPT
Sequence of Epidermal growth factor receptor (P00533 whole entry): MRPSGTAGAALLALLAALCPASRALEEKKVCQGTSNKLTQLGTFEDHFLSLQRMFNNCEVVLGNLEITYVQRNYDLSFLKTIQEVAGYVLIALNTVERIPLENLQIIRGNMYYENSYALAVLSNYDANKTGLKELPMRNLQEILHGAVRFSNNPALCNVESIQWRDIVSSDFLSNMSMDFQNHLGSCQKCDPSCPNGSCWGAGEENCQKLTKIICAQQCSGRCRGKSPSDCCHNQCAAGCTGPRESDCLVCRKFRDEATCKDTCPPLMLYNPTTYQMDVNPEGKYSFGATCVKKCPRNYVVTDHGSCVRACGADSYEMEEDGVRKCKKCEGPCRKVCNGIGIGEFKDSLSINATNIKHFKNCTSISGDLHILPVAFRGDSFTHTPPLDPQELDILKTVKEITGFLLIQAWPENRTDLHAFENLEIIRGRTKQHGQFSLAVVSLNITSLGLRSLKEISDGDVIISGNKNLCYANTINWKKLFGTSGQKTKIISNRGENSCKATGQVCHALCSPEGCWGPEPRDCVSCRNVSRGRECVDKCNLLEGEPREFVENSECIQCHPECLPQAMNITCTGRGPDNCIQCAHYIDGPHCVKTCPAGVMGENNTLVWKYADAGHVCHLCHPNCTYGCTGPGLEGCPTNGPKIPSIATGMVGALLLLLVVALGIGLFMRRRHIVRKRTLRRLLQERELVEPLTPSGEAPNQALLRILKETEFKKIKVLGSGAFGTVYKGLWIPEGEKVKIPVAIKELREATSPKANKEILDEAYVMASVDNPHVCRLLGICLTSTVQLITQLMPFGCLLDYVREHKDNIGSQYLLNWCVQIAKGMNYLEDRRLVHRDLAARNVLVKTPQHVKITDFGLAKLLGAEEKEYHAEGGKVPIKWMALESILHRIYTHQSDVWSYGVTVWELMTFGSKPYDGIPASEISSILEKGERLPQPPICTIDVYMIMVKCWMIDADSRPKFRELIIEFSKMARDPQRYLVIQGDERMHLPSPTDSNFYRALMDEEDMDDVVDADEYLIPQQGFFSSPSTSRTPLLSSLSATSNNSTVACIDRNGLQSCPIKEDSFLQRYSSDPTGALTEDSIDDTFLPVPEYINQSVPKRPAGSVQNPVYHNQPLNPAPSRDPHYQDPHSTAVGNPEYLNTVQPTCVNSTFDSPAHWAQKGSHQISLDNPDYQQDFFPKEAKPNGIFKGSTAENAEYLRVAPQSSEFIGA

| Compound | IC50 (NCI-H460 [1]) [nM] | IC50 (HT-29 [2]) [nM] | IC50 (MDA-MB-231 [3]) [nM] | IC50 (MKN-45) [nM] | further results |
| --- | --- | --- | --- | --- | --- |
| COc1cc2nccc(Oc3ccc(NC(=O)C(OC(=O)c4ccc5ccccc5c4)C(C)(C)C)cc3F)c2cc1OC (stereo unspecified) | 3340 | 4380 | 6750 |  |  |
| COc1cc2nccc(Oc3ccc(NC(=O)C(N(C(=O)c4ccc(F)cc4)C4CCCCC4)C(C)(C)C)cc3F)c2cc1OC (stereo unspecified) | 4340 | 5350 | 8480 | 6650 |  |
| COc1cc2nccc(Oc3ccc(NC(=O)C(OC(=O)c4ccc(C)cc4)C(C)(C)C)cc3F)c2cc1OC (stereo unspecified) | 780 | 850 | 1420 | 1080 |  |
| COc1cc2nccc(Oc3ccc(NC(=O)C(OC(=O)c4ccc(Br)cc4)C(C)(C)C)cc3F)c2cc1OC (stereo unspecified) | 480 | 560 | 900 | 750 |  |
| COc1cc2nccc(Oc3ccc(NC(=O)C(N(C(=O)c4ccc(F)cc4)c4ccccc4)C(C)(C)C)cc3F)c2cc1OC (stereo unspecified) | 7560 | 9270 | 14000 | 11500 |  |
| COc1cc2nccc(Oc3ccc(NC(=O)C(OC(=O)c4ccccc4Cl)C(C)(C)C)cc3F)c2cc1OC (stereo unspecified) | 220 | 290 | 760 | 460 |  |
| COc1cc2nccc(Oc3ccc(NC(=O)C(OC(=O)c4ccccc4)c4ccccc4)cc3F)c2cc1OC (stereo unspecified) | 22400 | 25600 |  |  |  |
| CCCC(OC(=O)c1ccccc1)C(=O)Nc1ccc(Oc2ccnc3cc(OC)c(OC)cc23)c(F)c1 (stereo unspecified) | 890 | 1240 | 2480 | 1870 |  |
| COc1cc2nccc(Oc3ccc(NC(=O)C(OC(=O)c4ccco4)C(C)(C)C)cc3F)c2cc1OC (stereo unspecified) | 2680 | 2960 | 3560 |  |  |
| COc1cc2nccc(Oc3ccc(NC(=O)[C@@H](OC(=O)c4ccc(F)cc4)C(C)(C)C)cc3F)c2cc1OC |  |  |  |  | IC50 [4]: 2.49 nM |
| COc1cc2nccc(Oc3ccc(NC(=O)C(C)OC(=O)c4ccc5ccccc5c4)cc3F)c2cc1OC (stereo unspecified) | 9430 | 11600 | 13300 | 15600 |  |
| COc1cc2nccc(Oc3ccc(NC(=O)C(C)OC(=O)c4cccs4)cc3F)c2cc1OC (stereo unspecified) | 2460 | 4020 | 8240 | 6390 |  |
| COc1cc2nccc(Oc3ccc(NC(=O)C(OC(=O)c4cccs4)C(C)(C)C)cc3F)c2cc1OC (stereo unspecified) | 960 | 1260 | 1890 | 1700 |  |
| COc1cc2nccc(Oc3ccc(NC(=O)C(OC(=O)c4ccccc4)C4CCCCC4)cc3F)c2cc1OC (stereo unspecified) | 10300 | 15600 | 18000 | 20500 |  |
| COc1cc2nccc(Oc3ccc(NC(=O)C(OC(=O)c4cccc(F)c4)C(C)(C)C)cc3F)c2cc1OC (stereo unspecified) | 260 | 300 | 490 | 540 |  |
| COc1ccc(C(=O)OC(C(=O)Nc2ccc(Oc3ccnc4cc(OC)c(OC)cc34)c(F)c2)C(C)(C)C)cc1 (stereo unspecified) | 1250 | 1540 | 2580 | 1860 |  |
| COc1cc2nccc(Oc3ccc(NC(=O)C(OC(=O)c4ccccc4F)C(C)(C)C)cc3F)c2cc1OC (stereo unspecified) | 210 | 240 | 440 | 380 |  |

| Compound | IC50 (NCI-H460 [1]) [nM] | IC50 (HT-29 [2]) [nM] | IC50 (MDA-MB-231 [3]) [nM] | IC50 (MKN-45) [nM] | further results |
| --- | --- | --- | --- | --- | --- |
| COc1cc2nccc(Oc3ccc(NC(=O)C(OC(=O)c4ccc(Cl)c(Cl)c4)C(C)(C)C)cc3F)c2cc1OC (stereo unspecified) | 780 | 900 | 1560 | 1120 |  |
| COc1cc2nccc(Oc3ccc(NC(=O)C(N(C(=O)c4ccc(F)cc4)C(C)(C)C)C(C)(C)C)cc3F)c2cc1OC (stereo unspecified) | 1300 | 1450 | 1700 | 1580 |  |
| COc1cc2nccc(Oc3ccc(NC(=O)C(OC(=O)c4ccc(F)cc4)C(C)(C)C)cc3F)c2cc1OC (racemic) | 140 | 200 | 420 | 260 | IC50 [4]: 2.43 nM; Ratio IC50 (NCI-H460 [5]): 1.7; Ratio IC50 (HT-29 [6]): 1.3; Ratio IC50 (MDA-MB-231 [7]): 1.6; IC50 [8]: 4.42 nM; IC50 [9]: 6.15 nM; IC50 [10]: 18.6 nM; IC50 [11]: 295 nM; IC50 [12]: 540 nM; IC50 [13]: > 10000 nM; Activity (NCI-H460 [14]): Tde |
| COc1ccc(N(C(=O)c2ccc(F)cc2)C(C(=O)Nc2ccc(Oc3ccnc4cc(OC)c(OC)cc34)c(F)c2)C(C)(C)C)cc1OC (stereo unspecified) | 6420 | 6210 | 8870 | 7520 |  |
| COc1cc2nccc(Oc3ccc(NC(=O)C(N(C(=O)c4ccc(F)cc4)c4ccc(F)cc4)C(C)(C)C)cc3F)c2cc1OC (stereo unspecified) | 8420 | 10200 | 14800 | 12400 |  |
| COc1cc2nccc(Oc3ccc(NC(=O)[C@H](OC(=O)c4ccc(F)cc4)C(C)(C)C)cc3F)c2cc1OC |  |  |  |  | IC50 [4]: 2.56 nM |
| COc1cc2nccc(Oc3ccc(NC(=O)C(C)OC(=O)C4CCCC4)cc3F)c2cc1OC (stereo unspecified) | 15200 | 24600 |  | 28200 |  |
| COc1cc2nccc(Oc3ccc(NC(=O)C(OC(=O)c4cc(OC)c(OC)c(OC)c4)C(C)(C)C)cc3F)c2cc1OC (stereo unspecified) | 2700 | 3030 | 4920 | 3870 |  |
| COc1cc2nccc(Oc3ccc(NC(=O)C(OC(=O)c4cccc(Cl)c4)C(C)(C)C)cc3F)c2cc1OC (stereo unspecified) | 310 | 390 | 860 | 600 |  |
| COc1cc2nccc(Oc3ccc(NC(=O)C(C)OC(=O)c4ccccc4)cc3F)c2cc1OC (stereo unspecified) | 1290 | 1920 | 3210 | 2390 |  |
| COc1cc2nccc(Oc3ccc(NC(=O)C(OC(=O)C4CCCC4)C(C)(C)C)cc3F)c2cc1OC (stereo unspecified) | 11600 | 9270 | 14000 | 11500 |  |
| COc1cc2nccc(Oc3ccc(NC(=O)C(OC(=O)c4ccc(C(F)(F)F)cc4)C(C)(C)C)cc3F)c2cc1OC (stereo unspecified) | 1840 | 2160 | 3520 | 2870 |  |
| CCCCN(C(=O)c1ccc(F)cc1)C(C(=O)Nc1ccc(Oc2ccnc3cc(OC)c(OC)cc23)c(F)c1)C(C)(C)C (stereo unspecified) | 470 | 520 | 860 | 680 |  |
| COc1cc2nccc(Oc3ccc(NC(=O)C(OC(=O)c4ccccc4)C(C)(C)C)cc3F)c2cc1OC (stereo unspecified) | 400 | 450 | 650 | 560 |  |
| COc1cc2nccc(Oc3ccc(NC(=O)C(NC(=O)c4ccc(F)cc4)C(C)(C)C)cc3F)c2cc1OC (stereo unspecified) | 380 | 440 | 960 | 650 |  |
| COc1cc2nccc(Oc3ccc(NC(=O)C(OC(=O)c4ccc(C(C)(C)C)cc4)C(C)(C)C)cc3F)c2cc1OC (stereo unspecified) | 2060 | 2450 | 4450 | 3950 |  |
| COc1cc2nccc(Oc3ccc(NC(=O)C(OC(=O)c4ccc(Cl)cc4)C(C)(C)C)cc3F)c2cc1OC (stereo unspecified) | 200 | 240 | 480 | 320 |  |
